Data on twelve compounds can be found in ChEMBL document CHEMBL3102728, “Leonurusoleanolides E-J, minor spirocyclic triterpenoids from Leonurus japonicus fruits” (J Nat Prod, 2014).

pIC50: −log10 of the molar value.

Common to all, as to type: functional, cell-based
One experiment deals with Huh-7. The experiment can be described thus: Cytotoxicity against human HuH7 cells after 72 hrs by CellTitre-Glo luminescent cell viability assay. The settings on record: Huh-7, 72 h.
In another experiment the test system is MCF7. Briefly: Cytotoxicity against human MCF7 cells after 72 hrs by CellTitre-Glo luminescent cell viability assay. The settings on record: MCF7, 72 h.
The subject of the next experiment is Jurkat. Briefly: Cytotoxicity against human Jurkat cells after 72 hrs by CellTitre-Glo luminescent cell viability assay. A digest of the protocol: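 Jurkat grown in RPMI-1640 with 10% FBS and penicillin/streptomycin at 37 °C, 5% CO2. Cells seeded at 1000 per well, then given serially diluted compounds, with staurosporine as the positive control. Incubated 72 h in the dark, away from bright light. Viability read by CellTiter-Glo luminescence. IC50 obtained by regression of % viable cells against log concentration, 10 concentrations, triplicate experiments.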

Experiment [1] can be described thus: Cytotoxicity against human BGC823 cells after 72 hrs by CellTitre-Glo luminescent cell viability assay. The following applies: BGC-823, 72 h.
Experiment [2] in a line: Cytotoxicity against human KE-97 cells after 72 hrs by CellTitre-Glo luminescent cell viability assay. The settings on record: KE-97, 72 h.

`CC1(C)CC[C@@]2(CC[C@]3(C)C(=CC[C@@H]4[C@@]5(C)C[C@@H](O)[C@H](O)[C@@](C)(COC(=O)/C=C\c6ccc(O)cc6)[C@@H]5CC[C@]43C)[C@H]2O)C1` (relative stereo): the pIC50 (in the experiment with Huh-7; in the experiment on MCF7; in the experiment with Jurkat; in experiment [1]; in experiment [2]) was less than 5.00 in each case.
On to `COc1cc(/C=C/C(=O)OC[C@@]2(C)[C@@H]3CC[C@]4(C)[C@H](CC=C5[C@@H](O)[C@]6(CCC(C)(C)C6)CC[C@]54C)[C@@]3(C)C[C@@H](O)[C@@H]2O)ccc1O`, for which the pIC50 (in the experiment with Huh-7; in the experiment on MCF7; in the experiment with Jurkat; in experiment [1]; in experiment [2]) was less than 5.00 in each case.
For `COc1cc(/C=C\C(=O)OC[C@@]2(C)[C@@H]3CC[C@]4(C)[C@H](CC=C5[C@@H](O)[C@]6(CCC(C)(C)C6)CC[C@]54C)[C@@]3(C)C[C@@H](O)[C@@H]2O)ccc1O` (relative stereo), the negative-log IC50 (pIC50) (in the experiment on Huh-7; in the experiment on MCF7; in the experiment with Jurkat; in experiment [1]; in experiment [2]) was less than 5.00 throughout.
As for `CC1(C)CC[C@]2(CC[C@]3(C)C(=CC[C@@H]4[C@@]5(C)C[C@@H](O)[C@H](OC(=O)/C=C\c6ccc(O)cc6)[C@@](C)(CO)[C@@H]5CC[C@]43C)[C@H]2O)C1`, the pIC50 (in the experiment on Huh-7; in the experiment on MCF7; in the experiment with Jurkat; in experiment [1]; in experiment [2]) was less than 5.00 throughout.
For `CC1(C)CC[C@@]2(CC[C@]3(C)C(=CC[C@@H]4[C@@]5(C)C[C@@H](O)[C@H](O)[C@@](C)(COC(=O)/C=C/c6ccc(O)c(O)c6)[C@@H]5CC[C@]43C)[C@H]2O)C1` (relative stereo), the pIC50 (usually the negative decadic logarithm of the IC50, by convention in mol/L) with Huh-7 is 5.01; in the experiment with MCF7, 5.37; with Jurkat it was 5.01; in experiment [1] it was less than 5.00; in experiment [2] it was less than 5.00.
With `CC1(C)CC[C@]2(CC[C@]3(C)C(=CC[C@@H]4[C@@]5(C)C[C@@H](O)[C@H](OC(=O)/C=C/c6ccc(O)cc6)[C@@](C)(CO)[C@@H]5CC[C@]43C)[C@H]2O)C1`, the pIC50 (with Huh-7; with MCF7; with Jurkat; in experiment [1]; in experiment [2]) was less than 5.00 each time.
As to `COc1cc(/C=C\C(=O)O[C@H]2[C@H](O)C[C@@]3(C)[C@@H](CC[C@]4(C)[C@@H]3CC=C3[C@@H](O)[C@@]5(CCC(C)(C)C5)CC[C@]34C)[C@]2(C)CO)ccc1O`, the pIC50 (in the experiment on Huh-7; in the experiment with MCF7; in the experiment on Jurkat; in experiment [1]; in experiment [2]) was less than 5.00 each time.
`CN[C@@H]1C[C@H]2O[C@@](C)([C@@H]1OC)n1c3ccccc3c3c4c(c5c6ccccc6n2c5c31)C(=O)NC4` [STAUROSPORINE] showed a pIC50 in the experiment with Jurkat of 6.85.
As for `CC1(C)CC[C@]2(CC[C@]3(C)C(=CC[C@@H]4[C@@]5(C)C[C@@H](O)[C@H](O)[C@@](C)(CO)[C@@H]5CC[C@]43C)[C@H]2O)C1`, the negative logarithm of the IC50 (pIC50) in the experiment with Huh-7 is less than 5.00; with MCF7, 5.07; with Jurkat, less than 5.00; in experiment [1], less than 5.00; in experiment [2], less than 5.00.
Consider `CC1(C)CC[C@@]2(CC[C@]3(C)C(=CC[C@@H]4[C@@]5(C)C[C@@H](O)[C@H](OC(=O)/C=C/c6ccc(O)c(O)c6)[C@@](C)(CO)[C@@H]5CC[C@]43C)[C@H]2O)C1` (relative stereo), for which the pIC50 in the experiment with Huh-7 is 5.72; in the experiment with MCF7 it was 5.34; in the experiment on Jurkat, 5.41; in experiment [1], 5.12; in experiment [2], 5.52.
In the same order, the values of `COc1cc(/C=C/C(=O)O[C@H]2[C@H](O)C[C@@]3(C)[C@@H](CC[C@]4(C)[C@@H]3CC=C3[C@@H](O)[C@@]5(CCC(C)(C)C5)CC[C@]34C)[C@]2(C)CO)ccc1O` are less than 5.00, less than 5.00, less than 5.00, less than 5.00 and less than 5.00.
Consider `CC1(C)CC[C@@]2(CC[C@]3(C)C(=CC[C@@H]4[C@@]5(C)C[C@@H](O)[C@H](O)[C@@](C)(COC(=O)/C=C/c6ccc(O)cc6)[C@@H]5CC[C@]43C)[C@H]2O)C1`, for which the pIC50 (in the experiment on Huh-7; with MCF7; in the experiment with Jurkat; in experiment [1]; in experiment [2]) was less than 5.00 each time.
